Test results: PMC10205775 (Saudi Pharmaceutical Journal : SPJ, 2023)
“And” between values parts separate entries of the source, which are not always exact repeats. Equal entries are not always repeated.

Experiments:
HeLa = assay: MTT antiproliferative assay, HeLa; conditions: Homo sapiens, read-out: In vitro Cytotoxicity IC50 HeLa
MDA-MB-231 = assay: MTT antiproliferative assay, MDA-MB-231; format: cell-based; conditions: Homo sapiens, MDA-MB-231, read-out: In vitro Cytotoxicity IC50 MDA-MB-231
HepG2 = assay: MTT antiproliferative assay, HepG2; format: cell-based; conditions: Homo sapiens, HepG2, read-out: In vitro Cytotoxicity IC50 HepG2
MCF-7 = assay: MTT antiproliferative assay, MCF-7; conditions: Homo sapiens, MCF7, read-out: In vitro Cytotoxicity IC50 MCF-7
[1] = test system: HepG2, MCF-7, MDA-MB-231 and HeLa; assay: MTT antiproliferative assay, all tested cell lines; format: cell-based; conditions: Homo sapiens, read-out: IC50 values against all tested cell lines (range)
VEGFR2 = VEGFR2 (Homo sapiens, UniProt P35968); assay: In vitro protein kinase assay, VEGFR2; format: biochemical
Sequence of VEGFR2 (P35968 20-1356): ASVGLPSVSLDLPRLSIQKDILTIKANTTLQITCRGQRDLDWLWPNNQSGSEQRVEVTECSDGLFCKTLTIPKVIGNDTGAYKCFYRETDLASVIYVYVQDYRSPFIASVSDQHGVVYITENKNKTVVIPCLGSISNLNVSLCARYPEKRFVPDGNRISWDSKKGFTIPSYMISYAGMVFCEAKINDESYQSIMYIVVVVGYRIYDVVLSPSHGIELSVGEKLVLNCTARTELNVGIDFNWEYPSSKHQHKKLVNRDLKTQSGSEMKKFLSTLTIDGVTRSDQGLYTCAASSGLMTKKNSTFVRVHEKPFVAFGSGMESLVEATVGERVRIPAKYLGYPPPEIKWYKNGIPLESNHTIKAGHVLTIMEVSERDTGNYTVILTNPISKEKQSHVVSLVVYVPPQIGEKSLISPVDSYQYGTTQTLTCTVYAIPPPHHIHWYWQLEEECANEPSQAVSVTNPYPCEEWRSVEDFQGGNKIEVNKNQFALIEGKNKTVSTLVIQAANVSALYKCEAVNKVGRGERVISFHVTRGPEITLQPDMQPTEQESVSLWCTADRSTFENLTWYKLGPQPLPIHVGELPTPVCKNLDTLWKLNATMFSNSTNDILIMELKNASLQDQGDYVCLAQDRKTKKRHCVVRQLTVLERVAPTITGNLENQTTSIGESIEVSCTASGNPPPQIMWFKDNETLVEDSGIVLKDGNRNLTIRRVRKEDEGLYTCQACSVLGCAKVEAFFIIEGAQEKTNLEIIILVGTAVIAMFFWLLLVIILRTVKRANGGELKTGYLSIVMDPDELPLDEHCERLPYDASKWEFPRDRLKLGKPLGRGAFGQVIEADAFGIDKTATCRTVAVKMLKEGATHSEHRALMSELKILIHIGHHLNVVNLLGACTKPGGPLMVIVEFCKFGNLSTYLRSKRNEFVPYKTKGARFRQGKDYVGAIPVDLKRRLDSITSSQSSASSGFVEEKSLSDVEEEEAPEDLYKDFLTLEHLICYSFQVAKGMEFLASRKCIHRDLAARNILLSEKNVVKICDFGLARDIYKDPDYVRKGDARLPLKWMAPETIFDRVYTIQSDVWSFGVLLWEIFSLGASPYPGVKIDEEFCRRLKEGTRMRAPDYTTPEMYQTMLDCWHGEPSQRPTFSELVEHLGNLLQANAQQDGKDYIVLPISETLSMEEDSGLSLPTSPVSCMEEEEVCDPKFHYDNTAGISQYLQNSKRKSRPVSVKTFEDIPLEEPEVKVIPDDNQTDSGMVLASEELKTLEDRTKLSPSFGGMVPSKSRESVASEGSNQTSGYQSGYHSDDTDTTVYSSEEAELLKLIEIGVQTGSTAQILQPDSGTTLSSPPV

CDK2 = CDK2 (Homo sapiens, UniProt P24941); assay: In vitro protein kinase assay, CDK2; format: biochemical
Caspase 9 = assay: Apoptotic protein expression, Caspase 9; format: cell-based, human; conditions: HepG2 cells, 8.39 μM of compound 7, 24 h; control = 1
Procedure, shortened: (§1)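 HepG2 cells were incubated with 8.39 μM test compound for 24 h. Apoptotic protein levels were measured by a previously reported method. Expression was normalised to β-actin and given as fold change versus untreated HepG2 cells, which were set to 1. Values are means of three experiments.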

Her2 = Her2 (Homo sapiens, UniProt P04626); assay: In vitro protein kinase assay, Her2; format: biochemical
Sequence of Her2 (P04626 23-1255): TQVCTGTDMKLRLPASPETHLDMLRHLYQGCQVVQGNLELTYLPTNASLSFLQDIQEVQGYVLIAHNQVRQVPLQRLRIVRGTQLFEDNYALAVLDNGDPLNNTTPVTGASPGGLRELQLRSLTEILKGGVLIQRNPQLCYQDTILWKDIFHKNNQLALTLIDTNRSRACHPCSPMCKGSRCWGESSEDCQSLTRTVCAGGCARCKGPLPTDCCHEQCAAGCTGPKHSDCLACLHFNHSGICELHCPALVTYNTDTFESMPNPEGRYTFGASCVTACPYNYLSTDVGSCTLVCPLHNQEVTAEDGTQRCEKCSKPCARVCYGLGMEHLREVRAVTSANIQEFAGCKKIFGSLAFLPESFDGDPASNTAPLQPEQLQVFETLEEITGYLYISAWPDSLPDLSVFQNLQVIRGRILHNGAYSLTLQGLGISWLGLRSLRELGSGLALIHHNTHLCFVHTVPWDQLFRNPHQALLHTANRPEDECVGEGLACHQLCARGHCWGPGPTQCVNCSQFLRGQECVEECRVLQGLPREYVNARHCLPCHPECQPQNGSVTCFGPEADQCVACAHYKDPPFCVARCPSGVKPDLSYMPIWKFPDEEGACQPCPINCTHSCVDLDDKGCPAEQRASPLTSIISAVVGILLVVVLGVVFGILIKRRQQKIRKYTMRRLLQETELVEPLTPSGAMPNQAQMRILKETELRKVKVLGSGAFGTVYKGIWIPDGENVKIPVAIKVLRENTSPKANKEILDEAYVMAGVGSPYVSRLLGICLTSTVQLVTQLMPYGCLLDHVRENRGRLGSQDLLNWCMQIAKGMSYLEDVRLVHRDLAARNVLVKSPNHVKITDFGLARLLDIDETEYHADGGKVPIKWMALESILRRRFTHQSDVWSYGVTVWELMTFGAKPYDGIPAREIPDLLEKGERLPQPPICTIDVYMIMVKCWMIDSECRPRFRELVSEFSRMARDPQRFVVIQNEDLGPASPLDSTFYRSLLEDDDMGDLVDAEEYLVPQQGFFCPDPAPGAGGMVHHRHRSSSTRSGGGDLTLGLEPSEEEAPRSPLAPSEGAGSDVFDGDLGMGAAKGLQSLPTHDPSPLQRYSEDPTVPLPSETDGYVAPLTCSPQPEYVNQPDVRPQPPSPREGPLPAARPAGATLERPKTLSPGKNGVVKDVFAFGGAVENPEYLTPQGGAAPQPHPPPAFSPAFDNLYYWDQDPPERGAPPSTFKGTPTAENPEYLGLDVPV

EGFR = EGFR (Homo sapiens, UniProt P00533); assay: In vitro protein kinase assay, EGFR; format: biochemical
Sequence of EGFR (P00533 25-1210): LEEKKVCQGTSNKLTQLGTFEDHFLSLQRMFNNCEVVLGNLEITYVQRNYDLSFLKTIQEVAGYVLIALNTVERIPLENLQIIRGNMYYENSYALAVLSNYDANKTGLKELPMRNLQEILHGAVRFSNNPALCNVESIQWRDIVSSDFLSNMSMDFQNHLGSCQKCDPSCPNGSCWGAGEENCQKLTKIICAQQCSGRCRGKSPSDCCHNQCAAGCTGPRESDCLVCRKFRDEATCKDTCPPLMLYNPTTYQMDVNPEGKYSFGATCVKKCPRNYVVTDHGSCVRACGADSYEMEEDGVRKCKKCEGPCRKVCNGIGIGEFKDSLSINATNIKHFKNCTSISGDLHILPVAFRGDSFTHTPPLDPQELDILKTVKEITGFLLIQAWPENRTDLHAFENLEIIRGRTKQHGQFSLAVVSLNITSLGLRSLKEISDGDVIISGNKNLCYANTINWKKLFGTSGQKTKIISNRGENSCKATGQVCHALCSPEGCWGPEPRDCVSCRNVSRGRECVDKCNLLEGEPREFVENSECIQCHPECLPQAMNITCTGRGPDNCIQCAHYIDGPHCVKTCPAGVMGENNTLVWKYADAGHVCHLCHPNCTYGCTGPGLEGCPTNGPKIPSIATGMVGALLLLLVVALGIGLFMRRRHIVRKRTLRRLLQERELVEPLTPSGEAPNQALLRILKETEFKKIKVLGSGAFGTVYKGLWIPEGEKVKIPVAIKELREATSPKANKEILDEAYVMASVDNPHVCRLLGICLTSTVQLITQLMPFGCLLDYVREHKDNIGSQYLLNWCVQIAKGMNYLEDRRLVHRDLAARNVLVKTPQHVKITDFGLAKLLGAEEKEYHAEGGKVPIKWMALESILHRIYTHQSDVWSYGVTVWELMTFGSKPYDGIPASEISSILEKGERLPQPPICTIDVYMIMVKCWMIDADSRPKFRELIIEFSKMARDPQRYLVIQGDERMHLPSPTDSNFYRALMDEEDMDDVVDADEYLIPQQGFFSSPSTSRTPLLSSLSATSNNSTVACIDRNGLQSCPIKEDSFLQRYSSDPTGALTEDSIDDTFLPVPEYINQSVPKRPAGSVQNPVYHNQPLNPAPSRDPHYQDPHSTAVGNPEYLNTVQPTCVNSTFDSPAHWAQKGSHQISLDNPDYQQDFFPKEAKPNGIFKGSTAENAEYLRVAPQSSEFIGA

HepG2 cells [2] = assay: Cell cycle distribution by flow cytometry; format: cell-based, human; conditions: 8.39 μM of compound 7, 24 h
Caspase 3 = assay: Apoptotic protein expression, Caspase 3; format: cell-based, human; conditions: HepG2 cells, 8.39 μM of compound 7, 24 h; control = 1
Procedure, shortened: as §1

HepG2 cells [3] = assay: Annexin-V/propidium iodide double staining apoptosis assay; format: cell-based, human; conditions: 24 h incubation

Row | Structure (SMILES) | IC50 (HeLa) [µM] | IC50 (MDA-MB-231) [µM] | IC50 (HepG2) [µM] | IC50 (MCF-7) [µM] | further results
1 | O=C1Nc2ccc([N+](=O)[O-])cc2C1=NNc1ncnc2[nH]ccc12 [Compound 8, 3-(2-(7H-pyrrolo[2,3-d]pyrimidin-4-yl)hydrazineylidene)-5-nitroindolin-2-one] | 38 ± 2.2 | 36.9 ± 2.4 | 52.1 ± 2.9 | 48.5 ± 2.8 | –
2 | O=C1Nc2ccc(F)cc2C1=NNc1ncnc2[nH]ccc12 [Compound 5, 3-(2-(7H-pyrrolo[2,3-d]pyrimidin-4-yl)hydrazineylidene)-5-fluoroindolin-2-one] | 29.1 ± 2 | 32.5 ± 2.1 | 37.3 ± 2.5 | 41.6 ± 2.6 | –
3 | O=C1Nc2ccccc2C1=NNc1ncnc2[nH]ccc12 [Compound 3, 3-(2-(7H-pyrrolo[2,3-d]pyrimidin-4-yl)hydrazineylidene)indolin-2-one] | 9.86 ± 0.7 | 7.86 ± 0.6 | 19.1 ± 1.4 | 14.2 ± 1.2 | IC50 [1]: 7.86 to 27.6 µM
4 | COc1ccc2c(c1)C(=NNc1ncnc3[nH]ccc13)C(=O)N2 [Compound 7, 3-(2-(7H-pyrrolo[2,3-d]pyrimidin-4-yl)hydrazineylidene)-5-methoxyindolin-2-one] | 6.37 ± 0.3 | 5.28 ± 0.3 | 8.39 ± 0.7 | 9.08 ± 0.7 | IC50 (VEGFR2): 0.224 ± 0.012 µM; IC50 (CDK2): 0.302 ± 0.016 µM; Folds of gene expression (Normalized to β-actin) Caspase 9 (Caspase 9): 3.3 fold and 3.295 fold; IC50 (Her2): 0.157 ± 0.022 µM; IC50 (EGFR): 0.166 ± 0.01 µM; DNA content (%) %G1 (HepG2 cells [2]): 54.22%; DNA content (%) %G2/M (HepG2 cells [2]): 11.02%; DNA content (%) %S (HepG2 cells [2]): 34.76%; DNA content (%) %Sub–G1 (HepG2 cells [2]): 32.34%; increase of the DNA in the sub-G1 compared to untreated cells (HepG2 cells [2]): 17 fold; Folds of gene expression (Normalized to β-actin) Caspase 3 (Caspase 3): 5.42 fold and 5.421 fold; Apoptosis Early (HepG2 cells [3]): 9.91%; Apoptosis Late (HepG2 cells [3]): 15.92%; Apoptosis Total (HepG2 cells [3]): 32.34%; Necrosis (HepG2 cells [3]): 6.51%
5 | Cc1ccc2c(c1)C(=NNc1ncnc3[nH]ccc13)C(=O)N2 [Compound 6, 3-(2-(7H-pyrrolo[2,3-d]pyrimidin-4-yl)hydrazineylidene)-5-methylindolin-2-one] | 19.8 ± 1.3 | 15.2 ± 1.1 | 11.7 ± 0.9 | 27.6 ± 2 | IC50 [1]: 7.86 to 27.6 µM
6 | COc1cccc2c1C(=O)c1c(O)c3c(c(O)c1C2=O)C[C@@](O)(C(=O)CO)C[C@@H]3O[C@H]1C[C@H](N)[C@H](O)[C@H](C)O1 [Doxorubicin, reference compound] | – | – | 4.5 ± 0.2 | – | –
7 | O=C1Nc2ccc(Cl)cc2C1=NNc1ncnc2[nH]ccc12 [Compound 4, 3-(2-(7H-pyrrolo[2,3-d]pyrimidin-4-yl)hydrazineylidene)-5-chloroindolin-2-one] | 24.2 ± 1.8 | 21.1 ± 1.8 | 28.4 ± 2.1 | 33.9 ± 2.2 | –
